Source: ChEMBL document CHEMBL4364260, “Discovery of Ziresovir as a Potent, Selective, and Orally Bioavailable Respiratory Syncytial Virus Fusion Protein Inhibitor” (J Med Chem, 2019)
The source made the active and inactive calls. No cut-off for these calls is given here.

Legend:
[1] = AUC (0 to 24 hrs) in Beagle dog at 10 mg/kg, po; assay type: ADME, organism-based, Canis lupus familiaris; set-up: dose 10 mg/kg, time < 24 hr, route oral; conditions: in vivo
Procedure, shortened: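 Single-dose PK. Dog received 1 mg/kg iv or 10 mg/kg po, and cynomolgus monkey received 2 mg/kg iv or 10 mg/kg po. Both were given as a solution in 12.5% captisol in water. Plasma AUC was taken from the oral arm, with CL, Vss, iv T1/2 and F also derived.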

[2] = AUC (0 to 24 hrs) in CD-1 mouse at 50 mg/kg, po; assay type: ADME, organism-based; set-up: dose 50 mg/kg, time < 24 hr, route oral; conditions: in vivo
Procedure, shortened: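 Single-dose PK in mouse at 5 mg/kg iv or 50 mg/kg po, as a solution in 5% DMSO, 40% PEG400 and 55% 0.9% sodium chloride. Plasma AUC was taken from the oral arm, with CL, Vss, iv T1/2 and F also derived.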

[3] = AUC (0 to 24 hrs) in CD-1 mouse plasma at 10 mg/kg/day, po administered via gavage and measured up to 24 hrs by LC/MS/MS analysis; assay type: ADME, organism-based; set-up: dose 10 mg/kg/day, time < 24 hr, route oral
[4] = Oral bioavailability in CD-1 mouse at 50 mg/kg; assay type: ADME, organism-based; conditions: in vivo
Procedure, shortened: (§1)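 Single-dose PK in CD-1 mice: 5 mg/kg iv, 50 mg/kg po. Dosed as a solution in 5% DMSO, 40% PEG400, 55% of 0.9% NaCl. Plasma CL, Vss, iv T1/2, AUC and F were derived.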

[5] = system: Human parainfluenza virus 2; test: Antiviral activity against Human parainfluenza virus 2 infected in human Hep2 cells assessed as reduction in virus induced cytopathic effect after 5 days by CCK-8 assay; assay type: functional, organism-based; conditions: Human orthorubulavirus 2
[6] = Cytotoxicity against human Hep2 cells assessed as reduction in cell viability after 5 days by CCK-8 assay; assay type: cell-based; conditions: HEp-2 cells
Procedure, shortened: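 Uninfected HEp-2 cells (6000/well) were incubated 5 days with serially diluted compound. Viability was read by CCK-8, and CC50 is the concentration toxic to 50% of cells.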

[7] = Antiviral activity against Human respiratory syncytial virus A strain Long infected in BALB/c mouse assessed as log reduction in virus titer in lung at 50 mg/kg, po BID administered up to 8 hrs for 4 days relative to control; assay type: functional
Procedure, shortened: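 Six-week-old female BALB/c mice, housed specific-pathogen-free, were anesthetized intraperitoneally with ketamine/xylazine and given RSV Long strain intranasally (5×10^5 PFU in 100 µL). Oral dosing was twice daily (0 h and 8 h) for 4 days, 12 mice per group. Mice were then euthanized with CO₂ and lungs harvested for viral titer, compared with vehicle.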

[8] = Antiviral activity against Human respiratory syncytial virus B 821 clinical isolates infected in human Hep2 cells assessed as reduction in virus induced cytopathic effect in presence of 10% FBS after 5 days by CCK-8 assay; assay type: functional, cell-based; conditions: human respiratory syncytial virus, 821, HEp-2, 120 h
Procedure, shortened: (§2)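 HEp-2 cells seeded at 6000/well and infected the next day at MOI 0.02, a dose that gives about 90% CPE by day 5. Serial compound dilutions were present throughout, in standard medium with 10% FBS. Viability was read by CCK-8 at day 5, and EC50 is the concentration that cuts CPE by 50%.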

[9] = Antiviral activity against Human respiratory syncytial virus A 1177 clinical isolates infected in human Hep2 cells assessed as reduction in virus induced cytopathic effect in presence of 10% FBS after 5 days by CCK-8 assay; assay type: functional, cell-based; conditions: human respiratory syncytial virus, 1177, HEp-2, 120 h; procedure, shortened: as §2
[10] = Oral bioavailability in Beagle dog at 10 mg/kg; assay type: ADME, organism-based, Canis lupus familiaris; conditions: in vivo
Procedure, shortened: (§3)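 Beagle dog single-dose PK at 1 mg/kg iv and 10 mg/kg po, dosed as a solution in 12.5% captisol in water. Plasma clearance, Vss, iv T1/2, AUC and F were reported.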

[11] = Clearance in Sprague-Dawley rat at 2 mg/kg, iv or 10 mg/kg, po; assay type: ADME, organism-based; conditions: in vivo
Procedure, shortened: (§4)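 Rat single-dose PK: 2 mg/kg iv and 10 mg/kg po. Compound was given as a solution in 5% DMSO/40% PEG400/55% of 0.9% saline. Plasma CL, Vss, iv half-life, AUC and oral bioavailability were reported.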

[12] = Clearance in cynomolgus monkey at 2 mg/kg, iv or 10 mg/kg, po; assay type: ADME, organism-based, Macaca fascicularis; conditions: in vivo
Procedure, shortened: (§5)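 Cynomolgus monkeys got single doses of 2 mg/kg iv and 10 mg/kg po as a solution in 12.5% captisol in water. Plasma CL, Vss, iv T1/2, AUC and oral F were derived.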

[13] = Tmax in CD-1 mouse lung at 10 mg/kg/day, po administered via gavage and measured up to 24 hrs by LC/MS/MS analysis; assay type: ADME, organism-based
[14] = Antiviral activity against Human respiratory syncytial virus A strain Long infected in human Hep2 cells assessed as reduction in virus induced cytopathic effect in presence of 10% FBS after 5 days by CCK-8 assay; assay type: functional, cell-based; conditions: HEp-2, 120 h; procedure, shortened: as §2
[15] = Antiviral activity against Human respiratory syncytial virus A strain Long infected in human Hep2 cells assessed as reduction in virus induced cytopathic effect in presence of 40% FBS after 5 days by CCK-8 assay; assay type: functional, cell-based; conditions: HEp-2, 120 h
Procedure, shortened: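 RSV Long CPE assay with 40% FBS in place of the standard 10%. HEp-2 cells at 6000/well were infected next day at MOI 0.02 and kept 5 days with serially diluted compound. CCK-8 viability gave the 50% effective concentration.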

[16] = system: Human respirovirus 3; test: Antiviral activity against Human parainfluenza virus 3 infected in human Hep2 cells assessed as reduction in virus induced cytopathic effect after 5 days by CCK-8 assay; assay type: functional, organism-based
[17] = Half-life in Beagle dog at 1 mg/kg, iv; assay type: ADME, organism-based, Canis lupus familiaris; conditions: in vivo; procedure, shortened: as §3
[18] = Half-life in Sprague-Dawley rat at 2 mg/kg, iv; assay type: ADME, organism-based; conditions: in vivo; procedure, shortened: as §4
[19] = Cmax in CD-1 mouse lung at 10 mg/kg/day, po administered via gavage and measured up to 24 hrs by LC/MS/MS analysis; assay type: ADME, organism-based; set-up: dose 10 mg/kg/day, route oral
[20] = system: Fusion glycoprotein F0 (Human respiratory syncytial virus A (strain A2)), P03420 [D489A]; test: Inhibition of Human respiratory syncytial virus Fusion protein D489A mutant expressed in Hep2 cells as reduction in virus induced cytopathic effect by CCK-8 assay; assay type: cell-based
Procedure, shortened: (§6)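 HEp-2 cells were seeded at 6000/well and infected with plaque-purified RSV carrying the F-protein mutation (D486N or D489A) at MOI 0.04, with serially diluted compound. Viability was read by CCK-8 absorbance at 450 nm/650 nm, and EC50/EC90 were derived from protection against virus-induced cytopathic effect.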

[21] = Volume of distribution at steady state in cynomolgus monkey at 2 mg/kg, iv or 10 mg/kg, po; assay type: ADME, organism-based, Macaca fascicularis; conditions: in vivo, read-out: Vdss; procedure, shortened: as §5
[22] = Half-life in CD-1 mouse at 5 mg/kg, iv; assay type: ADME, organism-based; conditions: in vivo; procedure, shortened: as §1
[23] = system: Fusion glycoprotein F0 (Human respiratory syncytial virus A (strain A2)), P03420 [D486N]; test: Inhibition of Human respiratory syncytial virus Fusion protein D486N mutant expressed in Hep2 cells as reduction in virus induced cytopathic effect by CCK-8 assay; assay type: cell-based; procedure, shortened: as §6
[24] = system: Human respirovirus 1; test: Antiviral activity against Human parainfluenza virus 1 infected in human Hep2 cells assessed as reduction in virus induced cytopathic effect after 5 days by CCK-8 assay; assay type: functional, organism-based

Cc1ccc2nc(N3CCS(=O)(=O)c4ccccc4C3)nc(NCC3(N)COC3)c2c1 [ZIRESOVIR]
AUC(0-t) at 24 h [1]: 1170 ng·h/mL | AUC(0-t) at 24 h [2]: 1970 ng·h/mL | AUC at 24 h [3]: 8380 ng·h/mL | bioavailability [4]: 66% | Activity [5]: inactive | CC50 at 120 h [6]: > 100 µM | FC [7]: 1.9 | EC50 [8]: 3 nM | EC90 [8]: 8 nM | EC50 [9]: 4 nM | EC90 [9]: 7 nM | bioavailability [10]: 26% | clearance [11]: 58 mL/min/kg | clearance [12]: 26 mL/min/kg | Tmax [13]: 1 h | EC50 [14]: 3 nM | EC90 [14]: 5 nM | EC50 [15]: 3 nM | EC90 [15]: 8 nM | Activity [16]: inactive | half-life [17]: 168 min | half-life [18]: 72 min | Cmax [19]: 22700 ng/mL | EC90 [20]: 10 µM | Vd [21]: 1.9 L/kg | half-life [22]: 24 min | EC90 [23]: > 10 µM | Activity [24]: inactive
